Data taken from PMC5955861 (Oncogene, 2018).
Read-outs that look alike come from different tables or passages of the source.

Legend:
HL-60 = assay: alamarBlue cell proliferation assay; format: cell-based; conditions: Homo sapiens
Method in brief: (§1)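 Leukemia, lymphoma and myeloma lines (from ATCC or DSMZ, grown per supplier instructions, STR-authenticated; GFP-labelled sublines where stated) were incubated with test compound in 96-well flat-bottom plates. Viability was read by alamarBlue conversion, and EC50 was taken from the concentration-response.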

Kasumi-1 = assay: alamarBlue cell proliferation assay; format: cell-based; conditions: Homo sapiens
Method in brief: as §1

Kasumi-3 = assay: alamarBlue cell proliferation assay; format: cell-based
Method in brief: as §1

KG-1 = assay: alamarBlue cell proliferation assay; format: cell-based; conditions: Homo sapiens
Method in brief: as §1

MOLM-13 = assay: alamarBlue cell proliferation assay; format: cell-based; conditions: Homo sapiens
Method in brief: as §1

NOMO-1 = assay: alamarBlue cell proliferation assay; format: cell-based; conditions: Homo sapiens
Method in brief: as §1

OCI-AML3 = assay: alamarBlue cell proliferation assay; format: cell-based; conditions: Homo sapiens, OCI-AML-3
Method in brief: as §1

THP-1 GFP = assay: alamarBlue cell proliferation assay; format: cell-based; conditions: Homo sapiens
Method in brief: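 Cell lines from ATCC or DSMZ were cultured per supplier's instructions and STR-authenticated. MV-4-11B is a clone of MV-4-11 carrying heterozygous TP53 c.742C>T (p.R248W). Cells were exposed to test compound in 96-well format, and viability was read after incubation with alamarBlue.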

K562 = assay: alamarBlue cell proliferation assay; format: cell-based; conditions: Homo sapiens
Method in brief: as §1

MOLT-3 = assay: alamarBlue cell proliferation assay; format: cell-based; conditions: Homo sapiens
Method in brief: as §1

MM.1R = assay: alamarBlue cell proliferation assay; format: cell-based
Method in brief: as §1

RPMI 8226 = assay: alamarBlue cell proliferation assay; format: cell-based; conditions: Homo sapiens
Method in brief: as §1

OCI-Ly18 = assay: alamarBlue cell proliferation assay; format: cell-based; conditions: Homo sapiens
Method in brief: as §1

Pfeiffer = assay: alamarBlue cell proliferation assay; format: cell-based; conditions: Homo sapiens
Method in brief: as §1

RI-1 = assay: alamarBlue cell proliferation assay; format: cell-based
Method in brief: as §1

OCI-Ly19 = assay: alamarBlue cell proliferation assay; format: cell-based; conditions: Homo sapiens
Method in brief: as §1

SU-DHL4 = assay: alamarBlue cell proliferation assay; format: cell-based; conditions: Homo sapiens, SU-DHL-4
Method in brief: as §1

JEKO-1 = assay: alamarBlue cell proliferation assay; format: cell-based; conditions: Homo sapiens
Method in brief: as §1

DERL-2 = assay: alamarBlue cell proliferation assay; format: cell-based; conditions: T-cell
Method in brief: as §1

SR-786 = assay: alamarBlue cell proliferation assay; format: cell-based
Method in brief: as §1

[1] = tested on: MM primary patient samples; assay: proliferation of ex vivo-treated primary patient samples; format: cell-based; conditions: Homo sapiens
MV-4-11B cells = assay: FACS cell cycle profile; format: cell-based; conditions: 72 h, 30 nM and 100 nM
Hexim1 mRNA = Hexim1 mRNA in blood of xenograft bearing mice; format: in vivo; conditions: 24 h after dosing; MV-4-11B xenograft bearing mice
Method in brief: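 Mice bearing subcutaneous MV-4-11B xenografts were dosed daily with vehicle or test compound at 2, 4 or 12 mg/kg, and blood was collected on the indicated treatment days. Total RNA was isolated with TRI reagent, and 500 ng was reverse-transcribed. Hexim1 transcript was quantified by SYBR Green qRT-PCR.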

CNc1nc(-c2nc3ccc(N4CCN(C)CC4)cc3n2Cc2ccccc2)cn2c(C)nnc12 [BI 894999]
EC50 (HL-60): 2.7 ± 0.1 nM
EC50 (Kasumi-1): 2.8 ± 0.4 nM
EC50 (Kasumi-3): 3.4 ± 1.5 nM
EC50 (KG-1): 6.2 ± 2.2 nM
EC50 (MOLM-13): 12.8 ± 3.4 nM
EC50 (NOMO-1): 5.7 ± 4.1 nM
EC50 (OCI-AML3): 2.3 ± 0.5 nM
EC50 (THP-1 GFP): 4.1 ± 2 nM
EC50 (K562): > 10000 nM
EC50 (MOLT-3): 14.4 ± 6.5 nM
EC50 (MM.1R): 2.5 ± 2.1 nM
EC50 (RPMI 8226): 25 ± 9 nM
EC50 (OCI-Ly18): 5.6 ± 0.9 nM
EC50 (Pfeiffer): 10.7 ± 2.7 nM
EC50 (RI-1): 6.2 ± 1.9 nM
EC50 (OCI-Ly19): 13.2 ± 4.3 nM
EC50 (SU-DHL4): 13.3 ± 4.5 nM
EC50 (JEKO-1): 7.9 ± 2.1 nM
EC50 (DERL-2): 10.6 ± 9.5 nM
EC50 (SR-786): 77.3 ± 17.3 nM
EC50 ([1]; read-out: BI 894999 EC50, MM Patient 1): 52 nM
EC50 ([1]; read-out: BI 894999 EC50, MM Patient 2): 15 nM
EC50 ([1]; read-out: BI 894999 EC50, MM Patient 3): 7 nM
EC50 ([1]; read-out: BI 894999 EC50, MM Patient 4): > 2000 nM
EC50 ([1]; read-out: BI 894999 EC50, MM Patient 5): 500 nM
EC50 ([1]; read-out: BI 894999 EC50, MM Patient 6): 421 nM
EC50 ([1]; read-out: BI 894999 EC50, MM Patient 7): 54 nM
EC50 ([1]; read-out: BI 894999 EC50, MM Patient 8): 3 nM
EC50 ([1]; read-out: BI 894999 EC50, MM Patient 9): 21 nM
EC50 ([1]; read-out: BI 894999 EC50, MM Patient 10): 1 nM
EC50 ([1]; read-out: BI 894999 EC50, MM Patient 11): 57 nM
EC50 ([1]; read-out: BI 894999 EC50, MM Patient 12): 1360 nM
EC50 ([1]; read-out: BI 894999 EC50, MM Patient 13): 2 nM
EC50 ([1]; read-out: BI 894999 EC50, MM Patient 14): 275 nM
EC50 ([1]; read-out: BI 894999 EC50, MM Patient 15): 352 nM
cell cycle effect (MV-4-11B cells): G1 arrest
Hexim1 levels in blood (Hexim1 mRNA): back to baseline
